Our source for the Ki 0.5 values is ChEMBL document CHEMBL1128562, “1-Phenyl-3-amino-1,2,3,4-tetrahydronaphthalenes and related derivatives as ligands for the neuromodulatory sigma 3 receptor: further structure-activity relationships” (J Med Chem, 1995).

For assay [1], the target named is D(3) dopamine receptor (Homo sapiens) (UniProt P35462). The experiment in a line: Binding affinity against Dopamine receptor D3 by using [3H]- radioligand.
Assay [2] is described as follows: Binding affinity against Sigma receptor type 3 by using [3H]-(-)-H2-PAT as radioligand. Conditions: Rattus norvegicus.
Assay [3] deals with D(2) dopamine receptor (Rattus norvegicus) (UniProt P61169). The experiment in a line: Binding affinity against Dopamine receptor D2 by using [3H]- radioligand. An outline of the steps: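 D2 competition assay on rat corpus striatum homogenate (30 μg protein) in 10 mM Tris/150 mM NaCl, pH 7.4, at 30 °C for 90 min. Radioligand was 0.065 nM [3H]emonapride (YM-09151); 250 nM (+)-butaclamol defined nonspecific binding. Six to eight test concentrations spanning 0.01–10 000 nM, in triplicate. Sigmoidal-fit IC50 converted to K0.5 via IC50/(1 + L/KD); repeated twice, ± SEM.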
Sequence of D(2) dopamine receptor (Rattus norvegicus) (P61169 whole entry): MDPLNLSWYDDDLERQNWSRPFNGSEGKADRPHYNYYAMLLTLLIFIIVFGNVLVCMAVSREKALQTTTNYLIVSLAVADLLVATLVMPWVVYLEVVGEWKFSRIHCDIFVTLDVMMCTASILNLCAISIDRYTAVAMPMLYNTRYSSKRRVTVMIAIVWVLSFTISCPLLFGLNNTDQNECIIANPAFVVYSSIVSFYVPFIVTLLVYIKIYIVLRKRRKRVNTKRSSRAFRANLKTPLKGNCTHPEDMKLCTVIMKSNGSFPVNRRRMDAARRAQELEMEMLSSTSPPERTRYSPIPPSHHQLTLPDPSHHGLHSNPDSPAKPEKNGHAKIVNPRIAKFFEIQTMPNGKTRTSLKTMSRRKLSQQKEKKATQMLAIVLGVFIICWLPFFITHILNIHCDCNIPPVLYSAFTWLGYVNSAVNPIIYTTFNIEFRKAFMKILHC

Assay [4] concerns the target D(1A) dopamine receptor (Rattus norvegicus) (UniProt P18901). The experiment in a line: Binding affinity against Dopamine receptor D1 by using [3H]SCH-23390 as radioligand. An outline of the steps: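 Rat corpus striatum homogenate (30 μg protein) in 10 mM Tris with 150 mM NaCl, pH 7.4. Incubated 30 min at 30 °C with 0.3 nM [3H]SCH-23390; 300 nM cis-(Z)-flupenthixol defined nonspecific binding. Test ligand at 6–8 concentrations (0.01–10 000 nM) in triplicate, then filtration and scintillation counting. IC50 from sigmoidal fit converted to K0.5 = IC50/(1 + L/KD); assay repeated twice, ± SEM.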

For assay [5], the target named is D(2) dopamine receptor (Rattus norvegicus) (UniProt P61169).
For assay [6], the target named is D(1A) dopamine receptor (Rattus norvegicus) (UniProt P18901).
Sequence of D(1A) dopamine receptor (Rattus norvegicus) (P18901 whole entry): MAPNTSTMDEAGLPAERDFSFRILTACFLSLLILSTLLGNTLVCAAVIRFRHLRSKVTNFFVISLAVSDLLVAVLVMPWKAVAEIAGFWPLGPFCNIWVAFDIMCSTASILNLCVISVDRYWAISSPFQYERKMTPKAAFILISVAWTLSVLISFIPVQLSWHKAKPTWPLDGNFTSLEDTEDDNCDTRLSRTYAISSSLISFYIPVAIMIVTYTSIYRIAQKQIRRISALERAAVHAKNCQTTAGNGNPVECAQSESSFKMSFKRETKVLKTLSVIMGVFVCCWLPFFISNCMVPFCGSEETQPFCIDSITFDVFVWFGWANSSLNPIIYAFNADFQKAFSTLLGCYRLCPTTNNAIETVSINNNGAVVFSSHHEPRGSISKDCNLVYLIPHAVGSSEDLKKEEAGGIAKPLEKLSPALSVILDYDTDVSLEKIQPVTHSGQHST
Assay [7] deals with Sigma non-opioid intracellular receptor 1 (Rattus norvegicus) (UniProt Q9R0C9).
Sequence of Sigma non-opioid intracellular receptor 1 (Rattus norvegicus) (Q9R0C9 whole entry): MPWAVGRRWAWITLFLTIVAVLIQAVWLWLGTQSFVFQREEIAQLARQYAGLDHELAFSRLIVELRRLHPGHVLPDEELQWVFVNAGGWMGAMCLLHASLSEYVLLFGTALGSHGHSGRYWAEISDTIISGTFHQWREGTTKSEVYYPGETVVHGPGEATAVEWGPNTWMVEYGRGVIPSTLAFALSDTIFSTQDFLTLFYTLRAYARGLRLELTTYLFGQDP

A value given as a limit tells only on which side of the number the result lay.

Sequence of D(3) dopamine receptor (Homo sapiens) (P35462 whole entry, looked up): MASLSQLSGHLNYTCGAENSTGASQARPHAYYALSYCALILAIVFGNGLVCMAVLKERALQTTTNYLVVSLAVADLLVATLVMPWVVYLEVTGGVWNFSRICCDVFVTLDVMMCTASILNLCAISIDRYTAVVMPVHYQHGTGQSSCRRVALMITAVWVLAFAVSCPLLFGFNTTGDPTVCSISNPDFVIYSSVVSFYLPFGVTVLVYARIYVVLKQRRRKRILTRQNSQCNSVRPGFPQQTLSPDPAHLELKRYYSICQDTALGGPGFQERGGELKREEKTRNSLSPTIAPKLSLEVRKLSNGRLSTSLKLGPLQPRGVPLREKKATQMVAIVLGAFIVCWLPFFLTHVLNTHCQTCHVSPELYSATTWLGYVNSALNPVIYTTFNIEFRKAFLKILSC

Regarding `C[N+](C)(C)[C@@H]1Cc2ccccc2[C@@H](c2ccccc2)C1`, the Ki 0.5 in assay [1] was over 1 µM; in assay [2], 0.035 µM; in assay [3], over 2.5 µM; in assay [4], over 5 µM.

Turning to `CN(CCCCc1ccccc1)[C@@H]1Cc2ccccc2[C@@H](c2ccccc2)C1`, the Ki 0.5 in assay [2] stood at 0.28 µM; in assay [3], 0.24 µM; in assay [4], 0.44 µM.

For `CN(C)[C@@H]1CCc2ccccc2[C@@H](c2ccccc2)C1`, the Ki 0.5 is 1 µM in assay [1], 0.0218 µM in assay [2], 5 µM in assay [3] and over 5 µM in assay [4].

Consider `CN(CCCc1ccccc1)[C@@H]1Cc2ccccc2[C@@H](c2ccccc2)C1`, for which the results for the Ki 0.5 in assay [2], in assay [3] and in assay [4] were 0.3 µM, 0.54 µM and 0.38 µM, respectively.

`c1ccc(CCCN[C@@H]2Cc3ccccc3[C@@H](c3ccccc3)C2)cc1`: the Ki 0.5 in assay [2] was 2.53 µM; in assay [3], 5 µM; in assay [4], over 5 µM.

In assay [2], `CN(C)[C@@H]1Cc2ccccc2[C@H](c2ccccc2)C1` had a Ki 0.5 of 0.074 µM.

Take `CN(C)[C@@H]1Cc2ccccc2[C@@H](c2ccccc2)C1` (stereo in doubt; 2): the Ki 0.5 in assay [1] came out at 1 µM; in assay [2], 0.0011 µM; in assay [3], 5 µM; in assay [4], 2.5 µM.

Consider `CN(C)[C@@H]1CCc2ccccc2[C@H]1c1ccccc1`, for which the Ki 0.5 in assay [1] was over 1 µM; in assay [2], 0.98 µM; in assay [3], over 5 µM; in assay [4], over 5 µM.

Turning to `CN(C)[C@@H]1CCc2ccccc2[C@@H]1c1ccccc1`, the Ki 0.5 in assay [1] was over 1 µM; in assay [2], 1.3 µM; in assay [3] it was over 5 µM; in assay [4], over 5 µM.

For the compound `CN(C)[C@@H]1Cc2ccccc2[C@@](C)(c2ccccc2)C1`, the Ki 0.5 in assay [1] is over 1 µM; in assay [2] it was 0.0182 µM; in assay [3], over 5 µM; in assay [4], over 5 µM.

Turning to `c1ccc(CCCCN[C@@H]2Cc3ccccc3[C@@H](c3ccccc3)C2)cc1`, the Ki 0.5 is 1.05 µM in assay [2], 1.6 µM in assay [3] and 1.53 µM in assay [4].

On to `CN(C)[C@@H]1Cc2ccccc2[C@@H](c2ccccc2)C1` (stereo in doubt; (+)-2), for which the Ki 0.5 in assay [1] was 1 µM; in assay [2], 0.0135 µM; in assay [3], over 5 µM; in assay [4], over 5 µM.

`CN(C)[C@H]1CCc2ccccc2[C@H](c2ccccc2)C1`: the Ki 0.5 in assay [1] was over 1 µM; in assay [2], 0.12 µM; in assay [3], over 5 µM; in assay [4] it was over 5 µM.

For `CN(C)[C@@H]1Cc2ccccc2[C@@H](c2ccccc2)C1` (stereo in doubt; (-)-2), the Ki 0.5 in assay [1] was over 1 µM; in assay [2], 0.0005 µM; in assay [3], over 5 µM; in assay [4] it was over 5 µM.

With `CN[C@@H]1Cc2ccccc2[C@@H](c2ccccc2)C1`, the Ki 0.5 in assay [1] was over 1 µM; in assay [2], 0.12 µM; in assay [3], over 5 µM; in assay [4], over 5 µM.

`CN(C)[C@H]1Cc2ccccc2[C@@](C)(c2ccccc2)C1`: the Ki 0.5 is 1 µM in assay [1], 0.0025 µM in assay [2], over 5 µM in assay [3] and over 2.5 µM in assay [4].

On to `CN(CCc1ccccc1)[C@@H]1Cc2ccccc2[C@@H](c2ccccc2)C1`, for which the Ki 0.5 in assay [2] came to 0.15 µM; in assay [3], 0.37 µM; in assay [4] it was 0.054 µM.

On to `CN(C)[C@@H]1Cc2cc(Cl)c(O)cc2[C@@H](c2ccccc2)C1`, for which the Ki 0.5 in assay [5] amounted to 0.26 µM; in assay [6], 0.42 µM; in assay [7] it was 2 µM; in assay [1], 0.3 µM; in assay [2] it was 0.0003 µM.
